Bioassay records as filed in PubChem BioAssay.
Wee1 stabilizer: human Wee1 degradation inhibition, primary screen | HeLa Luc-Wee1K328M stability, luciferase luminescence; 100% = proteasome inhibitor MG132 effect | hit rate 1.2% among 220,000 | reporter increase, % at 5 µM | P30291;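 active = activation above the mean of all tested compounds plus 3 SD, set per screening run, cut at about 8.8% in these data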;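 also: cells exposed to compound for 20 h before luminescence read; 0% = DMSO alone and 100% = MG132 at 30 µM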
FXIa inh 1536: blocks human coagulation factor XIa protease activity | inhibition, % at 5 µM | hit rate 0.14% among 220,000 | purified FXIa, Boc-Glu-Ala-Arg-AMC fluorogenic substrate | P03951;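 active = inhibition of at least 40%; inactive = inhibition below 40%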;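 also: fluorescence of freed AMC excited at 355 nm; 0% = enzyme without compound and 100% = no enzyme blank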
Target sequence (P03951 19-387 limits assumed): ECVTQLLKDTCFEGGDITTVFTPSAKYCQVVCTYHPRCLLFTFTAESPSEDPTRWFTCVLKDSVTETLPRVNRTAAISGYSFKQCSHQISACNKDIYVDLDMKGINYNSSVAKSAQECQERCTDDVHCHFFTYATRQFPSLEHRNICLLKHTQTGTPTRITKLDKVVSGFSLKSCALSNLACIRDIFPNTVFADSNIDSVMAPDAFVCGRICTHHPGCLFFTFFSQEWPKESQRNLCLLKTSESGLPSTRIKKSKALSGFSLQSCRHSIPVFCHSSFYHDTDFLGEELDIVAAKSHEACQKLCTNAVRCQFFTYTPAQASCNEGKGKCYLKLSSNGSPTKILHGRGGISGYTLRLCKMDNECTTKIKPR
Target sequence (P03951 388-625 limits assumed): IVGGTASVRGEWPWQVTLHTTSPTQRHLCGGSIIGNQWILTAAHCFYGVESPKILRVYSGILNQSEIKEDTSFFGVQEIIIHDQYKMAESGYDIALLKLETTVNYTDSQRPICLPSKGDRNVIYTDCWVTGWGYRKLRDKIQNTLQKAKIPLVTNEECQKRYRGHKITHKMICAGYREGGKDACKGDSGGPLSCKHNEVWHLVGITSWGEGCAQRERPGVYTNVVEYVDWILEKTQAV
thrombin 1536: inhibitors of human thrombin; alpha-thrombin, Boc-VPR-AMC fluorogenic substrate cleavage; inhibition, % at 5 µM; hit rate 0.26% among 220,000;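 active = inhibition at or above 40%; inactive = inhibition below 40%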;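 also: 0% = enzyme with no compound and 100% = wells without enzyme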
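signal = AMC fluorescence, 355/460 nm | material = human alpha-thrombin enzyme | control set = enzyme without compound as high, wells lacking enzyme as low | times = reaction at room temperature | read-out basis = percent inhibition scaled between no-compound controls and no-enzyme blanks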
FXIIa inh 1536: factor XIIa (human) inhibition | P00748 | inhibition, % at 5 µM | purified FXIIa, Boc-QGR-AMC fluorogenic substrate, 2 h | hit rate 0.3% among 220,000; in the data active = inhibition above about 40%;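 also: 0% = enzyme with no compound and 100% = blank without enzyme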
hK5 inh: inhibitors of human kallikrein 5; recombinant hK5, fluorogenic AMC substrate cleavage; inhibition, % at 5 µM; hit rate 0.59% among 210,000; AID 873;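 active = inhibition of 40% or more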;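 also: 0% = enzyme controls without compound and 100% = no-enzyme blanks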
Active calls of the source: *; i = inactive; x = not tested or not shown. This is a sample that favours compounds with a hit; in the whole collection about 2.2% have one here.

SMILES	Wee1 stabilizer	FXIa inh 1536	thrombin 1536	FXIIa inh 1536	hK5 inh
O=C(Cn1ncc2c1-c1ccccc1OC2)Nc1ccc(Cl)cn1	-1	4	-2	27	52*
COc1nc(N2CCOCC2)nc(-n2cccc2)n1	9.2*	2	-7	3	-7
COc1cccc(NC(=O)Nc2cccc(C(=O)O)c2)c1	-4	2	2	5	x
CCCCNC(=O)c1cc2c(-c3ccc(Cl)cc3)nn(C)c2s1	0	6	-5	14	-28
O=[N+]([O-])c1ccc(Sc2nnnn2-c2ccccc2)nc1	2	4	4	14	1
CSCCC(NC(=O)c1ccccc1C)C(=O)O (stereo not given)	0	-1	-4	6	5
COc1cc(/C=C(/NC(=O)c2ccccc2)C(=O)N2CCN(C)CC2)c([N+](=O)[O-])cc1OC	4	5	19	10	40*
Cc1cccc2[nH]c(CN(C)C(=O)CC3C(=O)NCCN3CC(C)(C)C)nc12 (stereo not given)	1	1	1	12	x
O=c1c2c(ncn2C2CCCC2)n(Cc2ccccc2)c(=O)n1CCOc1ccc(Br)cc1	-2	6	-3	1	-3
CN1CCN(C(=S)c2cn(Cc3cccc(F)c3)c3ccccc23)CC1	0	-2	2	13	1
CC(C)Cc1cc(CN2CCCC(CO)(Cc3cccc(Cl)c3)C2)[nH]n1 (stereo not given)	-2	-2	-5	5	0
Cc1ccc(NC(=O)COC(=O)C2=COCCO2)c([N+](=O)[O-])c1	9.3*	-11	-6	7	-6
CNC(=O)c1ccc(OC2CSC2)cc1	2	1	-7	11	-19
CCC(=O)Nc1cccc(-c2nc3ccccc3c(=O)o2)c1	2	13	6	18	47*
CC1CN(CC(O)COC2CCC(C(C)(C)C)CC2)CC(C)O1 (stereo not given)	-1	28	2	26	43*
Cc1c(O)ccc(/C=N/Nc2nc(-c3cccnc3)nc3ccccc23)c1O	2	0	1	5	3
COC(=O)c1[nH]c2ccc(Cl)cc2c1NC(=O)CN1CCc2cc(OC)c(OC)cc2C1	-1	0	-6	9	-13
CC(C)(C)C(=O)Nc1cc(NC(=O)C(C)(C)C)cc(C(=O)Nc2cc(C(=O)O)cc(C(=O)O)c2)c1	2	11	-8	12	-25
Nc1ccc2c(c1)OC1(CCCCC1)O2	2	-5	1	15	-10
Cc1c(O)c2c(=O)n(-c3ccccc3)c(-c3ccccc3)cc2oc1=O	4	2	-3	4	-4
Cc1cccc(-n2ccnc2SCC(=O)N2CCCc3ccccc32)c1C	-1	15	-4	21	-6
Cc1cc(Cl)c(S(=O)(=O)N2CCCCCC2)cc1OCC(N)=O	-2	9	32	13	41*
COc1ccc(C2C(C(=O)O)c3ccccc3C(=O)N2C)cc1Br (stereo not given)	1	34	1	58*	3
COc1ccc(-c2nc(C#N)c(NCCN(C)C)o2)cc1	9.1*	6	0	11	-9
CCN1CCN(C(=O)CN(c2ccc(F)c(Cl)c2)S(C)(=O)=O)CC1	-2	-5	-1	6	7
SMILES	Wee1 stabilizer	FXIa inh 1536	thrombin 1536	FXIIa inh 1536	hK5 inh
Cc1ccc2nc(-c3ccsc3)c(NC3CCCC3)n2c1	10*	1	-11	7	1
CN1CCN(C(=S)c2cn(Cc3ccc(F)cc3)c3ccccc23)CC1	9.2*	-3	-6	10	-2
COc1ccccc1/C=N/NC(=O)c1ccc(CN2C(=O)c3cccc4cccc2c34)cc1	9.0*	-1	-4	4	-2
COCCNC(=O)C12CC3CC(C1)CC(c1ccccc1)(C3)C2	11*	12	18	x	18
CCOC(=O)c1cc(CC)sc1/N=C/c1c(O)ccc2ccccc12	9.2*	2	-12	12	-14
CCN(c1ccccc1)S(=O)(=O)c1ccc(C(=O)Nc2nnc(COC)o2)cc1	0	11	23	55*	13
Cc1cc(C(F)(F)F)c(C#N)c(SCC(=O)NC(C)(C)C)n1	0	16	8	36	42*
COc1ccc(-c2coc3cc(OC)cc(O)c3c2=O)cc1	2	6	3	21	-18
O=C(CS(=O)(=O)Cc1ccccc1)Nc1ccc2c(c1)OCO2	11*	-1	5	10	1
COCCCNCCCOc1ccc(C(C)(C)c2ccccc2)cc1	-2	6	-3	6	-16
Cc1c(NC(=O)CN2CCCc3ccccc32)c(=O)n(-c2ccccc2)n1C	0	0	17	15	144*
O=C(OCCCC(=O)N1CCOCC1)c1ccccc1	-1	-3	5	18	42*
COc1ccc(-c2nc(N)n[nH]2)cc1OC	-1	2	3	13	7
Cc1cc(C)n2nc(SCCC(=O)NCc3ccccc3)nc2n1	-2	-5	-13	5	-2
O=C(COC(=O)CCc1ccccc1)Nc1ncc(Cl)cc1Cl	0	6	42*	17	3
Cc1c(Cl)cccc1NC(=S)N(CCN(C)C)C(C)c1ccco1 (stereo not given)	-1	-1	-1	10	-2
Cc1cc2ncn(C(=O)c3ccc4c(c3)OCO4)c2cc1C	1	18	41*	-8	6
CCc1ccc(-c2ccc(SCc3ccccn3)nn2)cc1	9.1*	-8	-5	-10	-33
CCOCCCNC(=O)c1cccs1	1	13	22	22	42*
Cc1c(C(=O)NCCc2ccc(S(N)(=O)=O)cc2)cccc1[N+](=O)[O-]	-1	2	x	4	-4
COc1ccc(S(=O)(=O)Nc2ccc(CC#N)cc2)cc1	3	7	15	34	43*
Cc1onc(-c2ccc(Cl)cc2Cl)c1-c1csc(N/N=C/c2ccccc2Cl)n1	9.7*	-3	1	8	4
CCC(C)[C@@H](NC(=O)OC(C)(C)C)c1nnc(S(=O)(=O)Cc2cccc(C)c2)o1 (stereo not given in full)	0	31	51*	17	0
Cc1ccc2nc(/C(C#N)=C\c3ccc(N4CCOCC4)o3)[nH]c2c1	9.4*	-5	-4	4	-12
CCN(C(=O)Cc1cccs1)c1nnc(-c2cccnc2)s1	2	-5	14	6	44*
CNS(=O)(=O)c1cc(C(=O)O)ccc1OC	0	9	18	41*	18
Cc1cc(C)n2nc(Cc3ccccc3)nc2n1	0	-3	9	-4	-18
COc1ccccc1CC(=O)NCc1csc(-c2cccs2)n1	0	47*	11	45*	9
Nn1c(Cc2cccc3ccccc23)nnc1SCCOc1ccc(Br)cc1	1	2	-7	6	19
